ChEMBL document CHEMBL1938348, “Novel inhibitors of surface layer processing in Clostridium difficile” (Bioorg Med Chem, 2012)
Calls of active or inactive are those of the source. The calls are words filed in the database; no cut-off is given here. Where a SMILES comes first, the peptide text is derived from it. The star is where a group is joined. X1 = CCOC(=O)/C=C/[C@H](CO)N*

Legend:
Details in all cases: Clostridioides difficile
[1] = molecular target: T1, Precursor of the S-layer proteins (Clostridium difficile (strain 630)) (UniProt Q183M8); assay: Inhibition of Clostridium difficile 630 S-layer processing of slpA at 100 uM by Western blot analysis
T1 sequence (whole entry): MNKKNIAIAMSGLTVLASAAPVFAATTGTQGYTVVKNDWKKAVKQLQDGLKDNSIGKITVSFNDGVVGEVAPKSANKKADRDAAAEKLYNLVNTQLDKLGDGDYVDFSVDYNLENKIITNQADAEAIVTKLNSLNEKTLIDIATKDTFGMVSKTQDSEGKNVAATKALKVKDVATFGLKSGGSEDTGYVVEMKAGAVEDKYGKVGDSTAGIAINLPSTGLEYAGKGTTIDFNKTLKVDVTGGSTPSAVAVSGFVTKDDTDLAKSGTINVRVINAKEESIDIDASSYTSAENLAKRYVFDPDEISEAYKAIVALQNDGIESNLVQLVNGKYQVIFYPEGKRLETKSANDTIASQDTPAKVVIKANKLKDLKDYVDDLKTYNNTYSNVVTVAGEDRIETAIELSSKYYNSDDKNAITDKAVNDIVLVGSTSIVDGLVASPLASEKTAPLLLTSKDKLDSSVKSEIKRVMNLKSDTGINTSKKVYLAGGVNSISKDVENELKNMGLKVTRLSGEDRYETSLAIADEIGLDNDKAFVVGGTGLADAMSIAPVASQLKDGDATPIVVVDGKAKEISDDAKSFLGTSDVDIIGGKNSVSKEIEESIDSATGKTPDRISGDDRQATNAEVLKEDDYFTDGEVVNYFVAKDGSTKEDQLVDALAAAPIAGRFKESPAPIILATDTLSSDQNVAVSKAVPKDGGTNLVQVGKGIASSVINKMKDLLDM
In short: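 C. difficile strain 630 grown overnight (16 h), anaerobic, 37 °C, in BHI with compound at 100 µM or DMSO vehicle. Surface layer proteins extracted with 0.2 M glycine–HCl pH 2.2 (30 min, room temperature), run on SDS–PAGE and semi-dry blotted to PVDF. Probed with rabbit anti-LMW SLP (1/200,000), then goat anti-rabbit-HRP (1/2000). Chemiluminescence read-out.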

[2] = molecular target: T2, Cell surface protein (Clostridium difficile (strain 630)) (UniProt Q183M1); assay: Binding affinity to Clostridium difficile 630 cwp84 at 74 kDa by Western blot analysis
T2 sequence (whole entry): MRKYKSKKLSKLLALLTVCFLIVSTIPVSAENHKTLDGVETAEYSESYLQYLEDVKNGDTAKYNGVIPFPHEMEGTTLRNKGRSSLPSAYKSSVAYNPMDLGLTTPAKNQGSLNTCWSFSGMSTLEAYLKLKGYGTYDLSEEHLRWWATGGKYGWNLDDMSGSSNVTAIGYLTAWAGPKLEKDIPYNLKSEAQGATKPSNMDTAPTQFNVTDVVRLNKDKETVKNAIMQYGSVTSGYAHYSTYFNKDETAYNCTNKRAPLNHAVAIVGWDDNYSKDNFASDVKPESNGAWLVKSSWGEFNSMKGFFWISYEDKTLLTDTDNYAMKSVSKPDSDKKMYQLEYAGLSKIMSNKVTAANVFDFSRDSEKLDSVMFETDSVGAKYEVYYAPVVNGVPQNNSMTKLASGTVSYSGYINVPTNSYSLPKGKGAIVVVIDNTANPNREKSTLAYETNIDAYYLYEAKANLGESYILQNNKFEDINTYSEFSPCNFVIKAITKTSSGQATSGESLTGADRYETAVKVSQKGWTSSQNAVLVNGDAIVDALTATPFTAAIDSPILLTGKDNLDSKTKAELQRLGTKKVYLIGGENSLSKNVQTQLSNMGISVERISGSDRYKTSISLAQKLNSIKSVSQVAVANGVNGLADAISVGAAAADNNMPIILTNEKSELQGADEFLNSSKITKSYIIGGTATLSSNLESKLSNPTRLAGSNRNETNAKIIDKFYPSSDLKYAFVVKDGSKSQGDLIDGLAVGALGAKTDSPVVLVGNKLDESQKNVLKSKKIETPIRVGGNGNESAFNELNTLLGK

[3] = molecular target: T2, Cell surface protein (Clostridium difficile (strain 630)); assay: Binding affinity to Clostridium difficile 630 higher molecular weight cwp84 by Western blot analysis
[4] = molecular target: T2, Cell surface protein (Clostridium difficile (strain 630)); assay: Binding affinity to Clostridium difficile 630 cwp84 at lower band by Western blot analysis

| Structure (SMILES) | inhibition [1] | Activity [2] | Activity [3] | Activity [4] |
| --- | --- | --- | --- | --- |
| N=C(N)NCCC[C@H](NC(=O)CCl)C(=O)NCCOCCOCCOCCNC(=O)CCCC[C@@H]1SC[C@@H]2NC(=O)N[C@@H]21 | Active |  |  |  |
| CC(C)C[C@H](NC(=O)CCl)C(=O)N[C@@H](CCCNC(=N)N)C(=O)NCCOCCOCCOCCNC(=O)CCCC[C@@H]1SC[C@@H]2NC(=O)N[C@@H]21 | Active | Active | Active |  |
| CCOC(=O)/C=C/[C@H](CO)NC(=O)[C@H](Cc1ccc(O)cc1)NC(=O)[C@H](CCCCNC(=O)CCCC[C@@H]1SC[C@@H]2NC(=O)N[C@@H]21)NC(C)=O | Active |  | inactive | Active |
| O=C(CCCC[C@@H]1SC[C@@H]2NC(=O)N[C@@H]21)NCCOCCOCCOCCNC(=O)[C@H](CO)NC(=O)CF | inactive |  |  |  |
| CCOC(=O)/C=C/[C@H](CO)NC(=O)[C@H](CCCCN)NC(=O)[C@@H](NC(=O)[C@H](CCC(=O)O)NC(=O)[C@H](CC(C)C)NC(C)=O)[C@@H](C)O (Ac-LETK-X1) | Active |  |  |  |
| CCOC(=O)/C=C/[C@H](CO)NC(=O)[C@H](CC(C)C)NC(=O)[C@H](CCCCNC(=O)CCCC[C@@H]1SC[C@@H]2NC(=O)N[C@@H]21)NC(C)=O | Active |  | inactive | Active |
| O=C(CCCC[C@@H]1SC[C@@H]2NC(=O)N[C@@H]21)NCCOCCOCCOCCNC(=O)[C@H](CO)NC(=O)CCl | Active |  |  |  |
| C[C@H](NC(=O)CF)C(=O)NCCOCCOCCOCCNC(=O)CCCC[C@@H]1SC[C@@H]2NC(=O)N[C@@H]21 | inactive |  |  |  |
| CCOC(=O)/C=C/C(=O)N[C@@H](CC(C)C)C(=O)N[C@@H](CCCNC(=N)N)C(=O)NCCOCCOCCOCCNC(=O)CCCC[C@@H]1SC[C@@H]2NC(=O)N[C@@H]21 | inactive |  |  |  |
| CCOC(=O)/C=C/C(=O)N[C@@H](CCCNC(=N)N)C(=O)NCCOCCOCCOCCNC(=O)CCCC[C@@H]1SC[C@@H]2NC(=O)N[C@@H]21 | inactive |  |  |  |
| CCOC(=O)/C=C/C(=O)N[C@@H](CO)C(=O)NCCOCCOCCOCCNC(=O)CCCC[C@@H]1SC[C@@H]2NC(=O)N[C@@H]21 | inactive |  |  |  |
| N=C(N)NCCC[C@H](NC(=O)CF)C(=O)NCCOCCOCCOCCNC(=O)CCCC[C@@H]1SC[C@@H]2NC(=O)N[C@@H]21 | inactive |  |  |  |
| CCOC(=O)/C=C/C(=O)N[C@@H](C)C(=O)NCCOCCOCCOCCNC(=O)CCCC[C@@H]1SC[C@@H]2NC(=O)N[C@@H]21 | inactive |  |  |  |
| C[C@H](NC(=O)CCl)C(=O)NCCOCCOCCOCCNC(=O)CCCC[C@@H]1SC[C@@H]2NC(=O)N[C@@H]21 | Active |  |  |  |
| CC(C)C[C@H](NC(=O)CF)C(=O)N[C@@H](CCCNC(=N)N)C(=O)NCCOCCOCCOCCNC(=O)CCCC[C@@H]1SC[C@@H]2NC(=O)N[C@@H]21 | inactive |  |  |  |
